What was measured:
[1] = Selectivity index, ratio of EC50 for MT4 cells to EC50 for HIV1; format: cell-based; settings: human; for Selectivity index: mt4; for selectivity ratio: MT4 cells, read-out: Selectivity index
Method in brief: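 Ratio of the cytotoxicity EC50 to the antiviral EC50, both from the 5-day MT-4 assay with virus-induced cell death as the antiviral read-out. Values are means of at least two independent experiments.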

[2] = system: Human immunodeficiency virus 1; experiment: Antiviral activity against HIV1 in MT4 cells; format: functional, organism-based; settings: Human immunodeficiency virus 1, MT4
Method in brief: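 HIV-1 infectivity assay in MT-4 cells over 5 days, with virus-induced cell death as the read-out. EC50 is the mean of at least two independent experiments.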

[3] = Partition coefficient, log D of the compound; format: physicochemical; settings: octanol/water

| Compound | EC50 [2] [µM] | logD [3] | Selectivity index [1] | selectivity ratio [1] |
| --- | --- | --- | --- | --- |
| CSc1nnc(-c2ccsc2)n1Cc1ccccc1 | > 100 |  | Not Active |  |
| Clc1ccccc1-c1nnc(SCc2ccccc2)n1Cc1ccccc1 | 2.85 |  |  | 2.9 |
| c1ccc(Cn2c(SCc3ccncc3)nnc2-c2ccsc2)cc1 | 41.5 |  |  | 1 |
| CCCCCCSc1nnc(-c2ccsc2)n1Cc1ccccc1 | > 100 |  | Not Active |  |
| CCCCCCSc1nnc(-c2cccs2)n1Cc1ccccc1 | > 100 |  | Not Active |  |
| COc1ccc(CSc2nnc(-c3ccsc3)n2Cc2ccccc2)cc1 | 5.8 |  |  | 1 |
| Clc1cccc(CSc2nnc(-c3ccsc3)n2Cc2ccccc2)c1Cl | 1.3 |  |  | 5 |
| CSc1nnc(-c2cccs2)n1Cc1ccccc1 | > 100 |  | Not Active |  |
| c1ccc(CSc2nnc(-c3ccccc3)n2Cc2ccccc2)cc1 | 10.5 |  |  | 1.1 |
| c1ccc(Cn2c(SCc3ccccn3)nnc2-c2cccs2)cc1 | 8.3 |  |  | 5 |
| c1ccc(Cn2c(SCc3cccnc3)nnc2-c2ccsc2)cc1 | 23 |  |  | 2 |
| c1ccc(CCSc2nnc(-c3cccs3)n2Cc2ccccc2)cc1 | 28.5 |  |  | ≤ 1 |
| Cn1c(SCc2ccccc2)nnc1-c1cccs1 | > 100 |  | Not Active |  |
| c1ccc(CSc2nnc(-c3cccs3)n2-c2ccccc2)cc1 | > 100 |  | Not Active |  |
| Cc1nnc(SCc2ccccc2)n1Cc1ccccc1 | 23.5 |  |  | 2 |
| c1ccc(CSc2nnc(-c3ccsc3)n2Cc2ccccc2)cc1 | 9.2 |  |  | 2 |
| c1ccc(CCn2c(SCc3ccccc3)nnc2-c2cccs2)cc1 | > 100 |  | Not Active |  |

| Compound | EC50 [2] [µM] | logD [3] | Selectivity index [1] | selectivity ratio [1] |
| --- | --- | --- | --- | --- |
| N#Cc1ccc(CSc2nnc(-c3ccsc3)n2Cc2ccccc2)cc1 | > 100 |  | Not Active |  |
| c1ccc(CSc2nnc(-c3cc4ccccc4s3)n2Cc2ccccc2)cc1 | > 100 |  | Not Active |  |
| c1ccc(CSc2nnc(Cc3cccs3)n2Cc2ccccc2)cc1 | > 100 |  | Not Active |  |
| Clc1ccc(CSc2nnc(-c3ccsc3)n2Cc2ccccc2)cc1Cl | 4.7 |  |  | 1.2 |
| Clc1ccccc1CSc1nnc(-c2ccsc2)n1Cc1ccccc1 | 0.131 |  |  | 62 |
| c1ccc(Cn2c(SCc3ccccn3)nnc2-c2ccsc2)cc1 |  |  | Not Active |  |
| Clc1cccc(Cl)c1CSc1nnc(-c2ccsc2)n1Cc1ccccc1 | > 100 |  | Not Active |  |
| Clc1ccc(CSc2nnc(-c3ccsc3)n2Cc2ccccc2)c(Cl)c1 | 3.3 |  |  | 2.9 |
| Clc1cccc(CSc2nnc(-c3cccs3)n2Cc2ccccc2)c1Cl | 0.73 |  |  | 9.1 |
| c1ccc(Cn2c(SCc3ccc4ccccc4c3)nnc2-c2ccsc2)cc1 | 0.58 |  |  | 11.1 |
| c1ccc(CSc2nnc(-c3ccco3)n2Cc2ccccc2)cc1 | 4.6 |  |  | 5.2 |
| c1ccc(CCSc2nnc(-c3ccsc3)n2Cc2ccccc2)cc1 | > 100 |  | Not Active |  |
| Clc1ccc(Cl)c(CSc2nnc(-c3ccsc3)n2Cc2ccccc2)c1 | 8.95 |  |  | 1.6 |
| c1ccc(Cn2c(SCc3ccc4ccccc4c3)nnc2-c2cccs2)cc1 | 1.7 |  |  | 5.9 |
| Clc1cccc(CSc2nnc(-c3ccsc3)n2Cc2ccccc2)c1 | 1.6 |  |  | 6.3 |
| Clc1cccc(Cl)c1CSc1nnc(-c2cccs2)n1Cc1ccccc1 | 3.45 |  |  | 1.7 |
| O=C1Nc2ccc(Cl)cc2C(C#CC2CC2)(C(F)(F)F)O1 (single isomer, unassigned) [EFAVIRENZ] |  |  |  | > 6000 |

Now from value to compound, other results behind:

| EC50 [2] [µM] | logD [3] | Compound | Selectivity index [1] | selectivity ratio [1] |
| --- | --- | --- | --- | --- |
| 8.3 |  | c1ccc(Cn2c(SCc3cccnc3)nnc2-c2cccs2)cc1 |  | 6 |
| 2 |  | Clc1ccc(CSc2nnc(-c3cccs3)n2Cc2ccccc2)cc1 |  | 5.7 |
| 23.5 |  | N#Cc1ccc(CSc2nnc(-c3cccs3)n2Cc2ccccc2)cc1 |  | < 1 |
| 0.44 |  | Clc1ccccc1CSc1nnc(-c2cccs2)n1Cc1ccccc1 |  | 35.2 |
| 2.4 |  | Clc1ccc(CSc2nnc(-c3cccs3)n2Cc2ccccc2)cc1Cl |  | 3.1 |
| > 100 |  | Clc1ccc(Cn2c(SCc3ccccc3)nnc2-c2cccs2)cc1 |  |  |
| 1 |  | Clc1ccc(Cl)c(CSc2nnc(-c3cccs3)n2Cc2ccccc2)c1 |  | 7.9 |
| 3 |  | COc1ccc(CSc2nnc(-c3cccs3)n2Cc2ccccc2)cc1 |  | 3.8 |
| 4.8 |  | c1ccc(Cn2c(SCc3ccncc3)nnc2-c2cccs2)cc1 |  | 15 |
| 3.7 | 3.5 | c1ccc(CSc2nnc(-c3cccs3)n2Cc2ccccc2)cc1 |  | 8 |
| > 100 |  | COc1ccc(Cn2c(SCc3ccccc3)nnc2-c2cccs2)cc1 | Not Active |  |
| 51.1 |  | Clc1ccc(CSc2nnc(-c3ccsc3)n2Cc2ccccc2)cc1 |  | ≤ 1 |
| > 100 |  | Clc1ccc(Cn2c(SCc3ccccc3)nnc2-c2cccs2)cc1Cl | Not Active |  |
| 1.7 |  | Clc1cccc(CSc2nnc(-c3cccs3)n2Cc2ccccc2)c1 |  | 5.3 |
| 1.1 |  | Clc1ccc(CSc2nnc(-c3cccs3)n2Cc2ccccc2)c(Cl)c1 |  | 7.7 |

Reference: ChEMBL document CHEMBL1140818, “Triazole derivatives as non-nucleoside inhibitors of HIV-1 reverse transcriptase--structure-activity relationships and crystallographic analysis” (Bioorg Med Chem Lett, 2008)
